Experimental data: ChEMBL document CHEMBL1129965, “GRID/GOLPE 3D quantitative structure-activity relationship study on a set of benzamides and naphthamides, with affinity for the dopamine D3 receptor subtype” (J Med Chem, 1997)

Molecular target: D(3) dopamine receptor (Homo sapiens, UniProt P35462)
Test: Competitive inhibition of [3H]spiperone binding to the human dopamine receptor D3 expressed in CHO cells, expressed as 10log Ki
Assay type: cell-based
How it was run: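 Displacement of [3H]spiperone from human dopamine D3 receptors expressed in CHO K1 cells. Four to six test concentrations, each run in triplicate. IC50 from nonlinear regression, converted to Ki (nM) by Cheng–Prusoff, then reported as 10log Ki.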

Sequence of D(3) dopamine receptor (P35462 whole entry): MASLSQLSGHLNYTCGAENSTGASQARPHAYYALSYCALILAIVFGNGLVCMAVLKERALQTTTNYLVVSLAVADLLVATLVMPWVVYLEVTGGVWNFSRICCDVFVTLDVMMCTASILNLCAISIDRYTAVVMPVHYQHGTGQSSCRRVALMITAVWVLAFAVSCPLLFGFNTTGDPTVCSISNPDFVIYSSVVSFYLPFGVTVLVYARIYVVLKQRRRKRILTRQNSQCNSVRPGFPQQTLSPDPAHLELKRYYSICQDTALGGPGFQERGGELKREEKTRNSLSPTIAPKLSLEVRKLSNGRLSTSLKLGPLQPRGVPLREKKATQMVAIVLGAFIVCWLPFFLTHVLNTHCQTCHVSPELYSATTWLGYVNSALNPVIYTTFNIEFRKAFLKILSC

Ki	SMILES
251 nM	COc1c(C(=O)NCCN2CCN(c3ccc4ccccc4n3)CC2)cc(Br)c2ccccc12
200 nM	COc1c(C(=O)NCCN2CCN(c3ccc(F)cc3F)CC2)cc(Br)c2ccccc12
501 nM	COc1c(Cl)cc(Cl)c(O)c1C(=O)NCCN1CCN(c2cccc(Cl)c2Cl)CC1
79.4 nM	COc1c(C(=O)NCCN2CCC(c3ccccc3)CC2)cc(Br)c2ccccc12
398 nM	COc1ccc(Br)c(O)c1C(=O)NCCN1CCN(c2ccccc2)CC1
100 nM	COc1c(C(=O)NCCN2CCN(c3ccc(Cl)cc3Cl)CC2)cc(Br)c2ccccc12
316 nM	COc1ccc(Br)cc1C(=O)NCCN1CCN(c2ccccc2)CC1
79.4 nM	CCOc1c(C(=O)NCCN2CCN(c3ccccn3)CC2)cc(Br)c2ccccc12
200 nM	COc1c(C(=O)NCCN2CCN(c3ccc(Cl)c(Cl)c3)CC2)cc(Br)c2ccccc12
63.1 nM	COc1c(C(=O)NCCN2CCN(c3ccccc3C)CC2)cc(Br)c2ccccc12
251 nM	CCOc1c(C(=O)NCCN2CCN(c3ccccc3)CC2)cc(Br)c2ccccc12
79.4 nM	COc1ccccc1N1CCN(CCNC(=O)c2cc(Br)c3ccccc3c2OC)CC1
39.8 nM	COc1c(C(=O)NCCN2CCN(c3ccccc3Cl)CC2)cc(Br)c2ccccc12
251 nM	COc1c(C(=O)NCCN2CCN(c3cccc(C(F)(F)F)c3)CC2)cc(Br)c2ccccc12
316 nM	COc1c(C(=O)NCCN2CCN(c3ccccc3)CC2)cc2ccccc2c1Br

The remaining lines, values behind:

SMILES	Ki
CCOc1c(C(=O)NCCN2CCN(c3ccccc3OC)CC2)cc(Br)c2ccccc12	79.4 nM
COc1c(C(=O)NCCN2CCN(c3ccccn3)CC2)cc(Br)c2ccccc12	79.4 nM
COc1c(C(=O)NCCN2CC=C(c3ccccc3)CC2)cc(Br)c2ccccc12	20 nM
CCc1cc(Cl)c(O)c(C(=O)NCCN2CCN(c3ccccc3)CC2)c1OC	1580 nM
COc1c(C(=O)NCCN2CCN(c3cccc(Cl)c3C)CC2)cc(Br)c2ccccc12	50.1 nM
CCOc1c(C(=O)NCCN2CCN(c3cccc(C(F)(F)F)c3)CC2)cc(Br)c2ccccc12	126 nM
COc1c(C(=O)NCCN2CCN(c3cccc(C)c3)CC2)cc(Br)c2ccccc12	316 nM
COc1c(C(=O)NCCN2CCN(c3ccc(C)cc3)CC2)cc(Br)c2ccccc12	251 nM
COc1c(C(=O)NCCN2CCN(c3ccccc3)CC2)cc(Br)c2ccccc12	25.1 nM
COc1c(Cl)cc(Cl)c(O)c1C(=O)NCCN1CCN(c2ccccc2)CC1	1000 nM
COc1c(C(=O)NCCN2CCN(c3ccccc3C#N)CC2)cc(Br)c2ccccc12	50.1 nM
COc1c(C(=O)NCCN2CCN(c3ccccc3)CC2)cc(Cl)c2ccccc12	50.1 nM
COc1c(C(=O)NCCN2CCN(c3cccc(Cl)c3Cl)CC2)cc(Cl)c2ccccc12	39.8 nM

Molecular target: not listed separately
Test: Competitive inhibition of [3H]spiperone binding to the human dopamine receptor D3 expressed in CHO cells, expressed as 10log Ki

Log Ki(nM)	SMILES
1.6	COc1c(C(=O)NCCN2CCN(c3cccc(Cl)c3)CC2)cc(Br)c2ccccc12
